Source: PubChem BioAssay
A selection: hits, their analogues and other compounds. The true share with any hit is near 2.1%.
CFTR F508del cor: CFTR F508del correction in bronchial cells | AID 720511 | CFBE cells, YFP halide quenching; stimulated with forskolin plus potentiator P3; % fluorescence drop versus neutral controls | 350,000 compounds, 0.36% hits | activity (quench increase), % at 7.58 µM;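 active means mean added fluorescence quench of at least 8% versus neutral control, with both replicates also reaching 8%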;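 further: cells transiently co-express mutant CFTR-F508del with the halide-sensitive YFP; corrector assay measuring rescue of mutant channel to the surface after 24 h compound exposure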
SMARCA2 activ: increases SMARCA2 function in MMTV reporter cells; MG213 cells, MMTV-luciferase reporter, dexamethasone, overnight; activation, % at 9.1 µM; 370,000 compounds, 1% hits; in the data active means activation above about 7.8%;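 further: 0% = vehicle wells and 100% = reference activator wells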
MC4R antag cAMP: human MC4R antagonism in cAMP assay. P32245. inhibition, % at 6.5 µM. AID 540295. 360,000 compounds, 0.48% hits. MC4R-expressing cells, MTII-stimulated cAMP, LANCE TR-FRET;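 active means inhibition above its plate's cutoff, the mean of tested wells on that plate plus 3 SD, cut at about 29% in these data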;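 further: 0% = Melanotan II alone and 100% = Melanotan II plus saturating MCL0020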
Target sequence (P32245 whole entry, looked up): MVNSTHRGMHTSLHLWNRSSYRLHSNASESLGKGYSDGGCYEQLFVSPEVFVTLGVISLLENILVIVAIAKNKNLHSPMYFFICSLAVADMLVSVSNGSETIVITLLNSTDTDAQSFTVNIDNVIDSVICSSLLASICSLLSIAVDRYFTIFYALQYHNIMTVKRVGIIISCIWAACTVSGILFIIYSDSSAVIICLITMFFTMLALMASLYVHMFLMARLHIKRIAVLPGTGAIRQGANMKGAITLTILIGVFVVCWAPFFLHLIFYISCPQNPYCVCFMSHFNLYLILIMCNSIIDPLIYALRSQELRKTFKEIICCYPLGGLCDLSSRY
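Test system: U2OS cells stably expressing human melanocortin 4 receptor (MC4R); also added: Melanotan II challenge; compound: 6.5 µM single dose; timing: 30-min compound preincubation, 1-h Melanotan II challenge, 1-h detection, room temperature; signal: Eu-cAMP/anti-cAMP TR-FRET, emission 671 nm; repeats: one well per compound, no replicates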
MC4R ag barr: human MC4R agonism via beta-arrestin. AID 540308. P32245. U2OS MC4R beta-arrestin complementation, luminescence; percent of melanotan II response, DMSO zero. 360,000 compounds, 0.98% hits. activation, % at 8.9 µM;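 active means activation above a per-plate cutoff, the mean activation of sample wells on that plate plus 3 SD, cut at about 8% in these data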
MC4R barr conf: human MC4R beta-arrestin agonism confirmation; shares compounds with MC4R ag barr; U2OS MC4R beta-arrestin recruitment, luminescence; scaled DMSO 0%, Melanotan II 100%; activation, % at 8.9 µM; 2,400 compounds, 31% hits; AID 602192;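 active means mean activation across replicates above the hit cutoff set in the earlier primary screen, cut at about 8% in these data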
MOR DOR agonist: counter-screen for MC4R agonists: agonists of mu-delta opioid heterodimer | 2,400 compounds, 5.8% hits | U2OS PathHunter beta-arrestin, beta-gal luminescence; percent of deltorphin B response, DMSO zero | activation, % at 9.2 µM | shares compounds with MC4R ag barr;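 active means mean activation across replicates exceeds the hit threshold derived in the earlier primary screen, cut at about 18% in these data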;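 further: 100% = deltorphin B at 0.9 µM final and 0% = DMSO alone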
* = called active by the depositor; . = no result given.

SMILES	CFTR F508del cor	SMARCA2 activ	MC4R antag cAMP	MC4R ag barr	MC4R barr conf	MOR DOR agonist
COc1ccc(C(=O)Nc2ccc(OCc3ccccc3)cc2)cc1[N+](=O)[O-]	.	1	0	30*	10*	7
Nc1c(C(=O)c2ccccc2)oc2ccccc12	.	2	-4	0	.	.
O=C(C[C@H]1CC[C@H]2[C@@H](COC[C@H](O)CN2CC2CCCCC2)O1)NCC1CC1	-2	.	.	.	.	.
COc1ccc(C2c3ccc(O)cc3Oc3ncn4nc(-c5ccccn5)nc4c32)cc1 (configuration not stated)	3	2	3	49*	9.5*	10
COCC1CCCCN1Cc1cn[nH]c1-c1ccc(OC)cc1OC (configuration not stated)	4	-2	4	2	.	.
N#Cc1ccccc1NC(=O)c1ccc(-c2ccccc2Cl)o1	.	1	1	22*	7	6
C[C@H](CO)N1C[C@H](C)[C@@H](CN(C)Cc2cccnc2)Oc2cc(C#CCN(C)C)ccc2S1(=O)=O	-1	.	.	.	.	.
C[C@H](CO)N1C[C@H](C)[C@H](CN(C)Cc2ccccc2)Oc2ncc(-c3cccc(F)c3)cc2C1=O	2	.	.	.	.	.
CC(=O)c1cccc(-c2cnc3c(NC=O)cc(-c4ccccc4)cn23)c1	1	2	-2	9.6*	13*	4
Cc1nnn(-c2nonc2N)c1C(=O)N/N=C/c1cccc2ccccc12	.	0	-8	-1	.	.
COc1ccc(CC(=O)OCc2cc3cccc(C)c3[nH]c2=O)cc1	0	.	9	21*	8	5
NS(=O)(=O)c1ccc(-c2ccc(/C=C3\C(=O)Nc4cc(Cl)ccc43)o2)cc1	7	-1	3	-1	.	.
CCCOc1ccc(C(=O)NC2CCSc3ccccc32)cc1 (configuration not stated)	2	-1	8	17*	1	6
CC(=O)Nc1cc(-c2cccnc2)cn2c(-c3ccc(F)cc3)cnc12	1	-1	12	42*	44*	0
C=C(CN(C)C)C(=O)c1ccc(C)cc1C	0	-11	21	-4	.	.
CCOC(=O)c1nn(-c2cccc(OC)c2)c2nc(CC)c(C#N)c(=O)n12	0	3	7	11*	5	5
Cc1sc(NC(=O)Cn2c(=O)oc3ccccc32)nc1-c1ccc(Cl)cc1	.	-3	0	13*	3	7
O=C(Nc1cc(Br)ccc1O)c1cc(-c2ccccc2)on1	0	7	7	2	.	.
O=C(Nc1ccc(Cl)cc1)OCc1cc(-c2ccccc2Cl)on1	.	-1	4	11*	8.6*	5
C[C@H](NC(=O)N(C)C[C@@H]1OCc2ccccc2-c2c(n(C)c3ccccc23)C(=O)N([C@@H](C)CO)C[C@@H]1C)c1ccccc1	-1	.	.	.	.	.
Cc1ccc(NC(=O)CSc2ccccc2NC(=O)c2ccccc2Cl)cc1Cl	.	1	8	0	.	.
C[C@@H]1CCCCO[C@@H](CN(C)Cc2ccncc2)[C@H](C)CN([C@H](C)CO)C(=O)c2cc(NS(C)(=O)=O)ccc2O1	-2	.	.	.	.	.
CCC(=O)Nc1ccc2c(c1)OC[C@H](C)N(Cc1cccc(F)c1)C[C@@H](C)[C@H](OC)CN(C)C2=O	0	.	.	.	.	.
O=C(Nc1ccccc1)Nc1sccc1-c1nc2ccccc2s1	-3	-3	26	17*	5	5
CCCCCNCC(=O)Nc1cccc(C(=O)Nc2cccc(C(F)(F)F)c2)c1	-13	-4	-5	15*	16*	14
SMILES	CFTR F508del cor	SMARCA2 activ	MC4R antag cAMP	MC4R ag barr	MC4R barr conf	MOR DOR agonist
CCCNC(=O)Nc1ccc2c(c1)C(=O)N(C)C[C@H](OC)[C@H](C)CN(Cc1ccccc1)[C@@H](C)CO2	3	.	.	.	.	.
CCn1c2ccccc2c2cc(NC(=O)COC(=O)c3ccccc3O)ccc21	.	-1	7	5	.	.
CSc1ccccc1NC(=O)Nc1cccc(Cl)c1C	-1	2	-7	3	.	.
O=C1CN(S(=O)(=O)Cc2ccccc2)C[C@@H]2[C@@H](c3ccc(C#CCC4CCCC4)cc3)[C@@H](CO)N12	0	.	.	.	.	.
Cc1cc(C(=O)COC(=O)CNC(=O)c2ccc(Cl)c(Cl)c2)c(C)n1Cc1ccco1	-3	1	6	12*	-3	3
Cc1cc(C)nc(SC(C(=O)O)c2ccccc2)n1 (configuration not stated)	-2	-4	-4	4	.	.
CN(C)S(=O)(=O)c1ccc2[nH]cc(/C=C/c3nc4ccccc4c(=O)n3-c3ccccc3)c2c1	.	2	1	13*	9.2*	5
C/C(=N\Nc1ccc(C#N)cc1[N+](=O)[O-])c1ccc(O)cc1	0	-4	4	10*	6	8
CC(C)(C)c1ccc(OCc2ccc(C(=O)N/N=C/c3ccc(O)c(O)c3)cc2)cc1	7	-2	6	25*	9.8*	6
COc1cccc(C#Cc2ccc([C@@H]3[C@H](CO)N4C(=O)CN(C(C)=O)C[C@@H]34)cc2)c1	-2	.	.	.	.	.
C[C@@H]1CN([C@H](C)CO)S(=O)(=O)c2ccc(C3=CCCC3)cc2O[C@@H]1CN(C)C(=O)C1CCOCC1	0	.	.	.	.	.
CO[C@H]1CN(C)C(=O)c2ccc(NS(=O)(=O)CC(F)(F)F)cc2OC[C@H](C)NC[C@@H]1C	0	.	.	.	.	.
CCOc1cc(/C=C2\N=C(C)OC2=O)cc(Br)c1OCCc1ccccc1	2	3	19	-2	.	.
C=C(C)c1cccc(C(C)(C)NC(=O)NCc2ccc(OC)cc2)c1	-2	-1	1	17*	1	5
Cc1ccc2oc(-c3ccc(NC(=O)c4ccc5c(c4)OCO5)cc3)nc2c1	.	2	6	0	.	.
O=C(CCN1C(=O)/C(=C/C=C/c2ccccc2)SC1=S)Nc1cccnc1	.	-3	-7	12*	32*	13
COc1cccc(NC(=O)N(C)C[C@@H]2OCc3cn(nn3)CCCC(=O)N([C@@H](C)CO)C[C@@H]2C)c1	-2	.	.	.	.	.
Cc1ccc2nc(SCC(=O)Nc3cc(C)on3)c(C)cc2c1	1	-3	-1	11*	7	5
COc1ccc(N2C(=O)C3CC(C)=C(C)CC3C2=O)c(OC)c1 (configuration not stated)	.	-2	2	2	.	.
C[C@H]1CN([C@@H](C)CO)C(=O)c2cc(NS(=O)(=O)c3ccccc3)ccc2O[C@H]1CN(C)Cc1ccccc1	3	.	.	.	.	.
O=[N+]([O-])c1cc(S(=O)(=O)N2CCCC2)ccc1N/N=C/c1cccs1	.	1	-7	20*	2	4
